One data set has as its system GLUT1. The settings on record: pharmacological inhibition of GLUT1; cited from earlier work.
Data set [1] concerns D456 GBM PDX cells. Nature of the data set: Cell growth. The data set is classed as cell-based, human. The essentials:
(§1)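 D456 pediatric primary GBM PDX cells and normal human astrocytes were treated in the same manner with test compound (DMSO stock) at 5, 20 and 50 μM for 7 days. Growth was read by cell titer. IC50 came from non-linear regression. D456 and NHA were compared by one-way ANOVA with Dunnett's multiple comparisons.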

For data set [2], the system named is normal human astrocytes (NHAs). The data set can be described thus: Cell growth / toxicity in normal human astrocytes. The data set is classed as cell-based. The settings on record: for growth inhibition of GBM PDX cells compared to NHAs: D456 GBM PDX vs NHAs, 5, 20, 50 μM, 7 days. The essentials:
as §1

Data set [3] concerns GBM PDX cell lines, D456, GBM157, and 1016. Nature of the data set: 2-NBDG glucose uptake in three GBM PDX cell lines. It counts as cell-based, human. As to conditions: 50 μM; all cells tested (D456, GBM157, 1016). The essentials: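 2-NBDG uptake in D456, GBM157 and 1016 GBM PDX cells, run per the manufacturer's protocol. Test compound (DMSO stock) at 50 μM. Data averaged from 2 experiments with n=3 per group. Compared by one-way ANOVA with Tukey's multiple comparisons.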

Data set [4] relates to D456 GBM PDX cells. The data set can be described thus: Glucose uptake. The data set is classed as cell-based, human. In short, it runs like this: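 D456 GBM PDX cells were given test compound over a range of concentrations. Glucose uptake was read by 2-NBDG, per the manufacturer's protocol. IC50 for glucose uptake came from a curve-fit model.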
In data set [5] the test system is D456 GBM PDX cells. The data set can be described thus: 2-deoxyglucose. It counts as cell-based, human.
The subject of the next data set is GBM PDX cells. Nature of the data set: Extracellular flux analysis glycolytic stress test. The data set is classed as cell-based, human. As to conditions: 50 μM; for increase in ECAR following the addition of oligomycin: 4 hours. In short, it runs like this: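 Glycolysis stress test on a Seahorse XF96 flux analyzer in GBM PDX cells. Cells were glucose-starved with test compound at 50 μM for 4 h, then given glucose, oligomycin and 2-DG in turn. Glycolysis = ECAR after glucose minus basal. Capacity and reserve are derived from ECAR before and after 2-DG and oligomycin. Two experiments, n=6; mean ± sem; Student's t-test versus control.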

Where [6] appears, read: dose-response, Supporting Information Figure 3c.

Turning to `O=C(Oc1cccc(F)c1OC(=O)c1cccc(O)c1)c1cccc(O)c1` [WZB117, 2-Fluoro-6-(m-hydroxybenzoyloxy) Phenyl m-Hydroxybenzoate], the “tumor formation capabilities of TICs” value in the data set with GLUT1 is reported as “decrease the tumor formation capabilities of TICs”.

For the molecule `O=C1CC(c2ccc(-c3ccn[nH]3)s2)c2cc(N3CCNC3=O)ccc2N1` (stereo not shown) [SRI-37683], the “inhibition of D456 GBM PDX cell growth (in words)” value with D456 GBM PDX cells [1] (5 μM) is recorded as “almost completely inhibited”. In data set [2], the “toxicity to NHAs” value is listed as “minimal toxicity” and the “growth inhibition of GBM PDX cells compared to NHAs” value is given as “significantly stronger growth inhibition”. For the same molecule, the “inhibition of glucose uptake (2-NBDG)” value in data set [3] is recorded as 40–50%. Further, in the data set with D456 GBM PDX cells [4] (setting [6]), the “plateau of glucose uptake inhibition” value is given as around 50% and the “threshold concentration at which glucose uptake inhibition plateaus” value is given as “approximately 3 μM”. In the data set on D456 GBM PDX cells [5], the “decrease in glucose uptake (2-DG)” value was “approximately 40%” and the “glucose uptake compared to control (2-DG)” value worked out at 60%. In the data set on GBM PDX cells, the “glycolytic capacity (ECAR before 2-DG minus ECAR after 2-DG)” value is reported as “decrease”, the “glycolytic reserve capacity (ECAR after Oligo minus ECAR before Oligo)” value is reported as “decrease” and the “increase in ECAR following the addition of oligomycin” value is on record as “inhibited an increase in ECAR”. Also, the “ECAR ascribed to glycolysis after injection of glucose” value with GBM PDX cells (4 hours glucose starvation before glucose) is recorded as “significantly inhibited”.

In the case of `O=c1c(-c2ccc(O)cc2)coc2cc(O)cc(O)c12` [genistein, reference compound], the “GBM PDX cell growth (in words)” value with D456 GBM PDX cells [1] (GBM PDX cells, line not given, Supplementary Figure 5b) is on record as “did reduce GBM PDX cell growth”. In the data set on D456 GBM PDX cells [4] (D456 GBM PDX cells, Supporting Information Figures 4 and 5), the “inhibition of glucose uptake (in words)” value is given as “inhibited glucose uptake”.

Turning to `O=C1CC(c2cccc3[nH]ccc23)c2ccc(NC(=O)c3cccnc3)cc2N1` (stereo not shown) [SRI-37684], the concentration for half-maximal inhibition (IC50) in the data set on D456 GBM PDX cells [1] (read-out: IC50 for growth inhibition, D456 GBM PDX cells, 7 days) was 8.6 µM. In data set [2], the “toxicity to NHAs” value is recorded as “minimal toxicity” and the “growth inhibition of GBM PDX cells compared to NHAs” value was “significantly stronger growth inhibition”. In addition, in data set [3], the “inhibition of glucose uptake (2-NBDG)” value is reported as 40–50%. For the same molecule, the IC50 in the data set on D456 GBM PDX cells [4] (read-out: IC50 for glucose uptake, Supporting Information Figure 3c) came out at 33 µM. Further, in the data set on D456 GBM PDX cells [5], the “decrease in glucose uptake (2-DG)” value is around 50% and the “glucose uptake compared to control (2-DG)” value is recorded as 50%. Also, in the data set on GBM PDX cells, the “glycolytic capacity (ECAR before 2-DG minus ECAR after 2-DG)” value is given as “decrease”, the “glycolytic reserve capacity (ECAR after Oligo minus ECAR before Oligo)” value is reported as “decrease” and the “increase in ECAR following the addition of oligomycin” value is listed as “inhibited an increase in ECAR”.

Usually IC50 stands for the concentration needed to halve the response being measured.

Values taken from PMC6425477 (ACS chemical biology, 2018).
